Laboratory results published in ChEMBL document CHEMBL1149191, “Novel pyridazino[4,3-b]indoles with dual inhibitory activity against Mycobacterium tuberculosis and monoamine oxidase” (J Med Chem, 2004).
pIC50: −log10 of the molar value. ≈ marks a conversion by molar mass, not a printed value.

Experiments:
[1] = tested on: Mycobacterium tuberculosis; test: In vitro inhibition of Mycobacterium tuberculosis H37Rv, determined at 0.2 ug/mL; assay type: functional
Outline: (§1)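 M. tuberculosis H37Rv (Pasteur) grown twice for 1 week each in Dubos broth at 37 °C, washed, then filtered to remove clumps. 25 × 10⁴ CFU per well in RPMI 1640 with 5 mM HEPES, 2 mM L-glutamine and 2% FBS. Compound added from DMSO stock; 5,6-[³H]-uracil added at 24 h, then 18 h at 37 °C.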

[2] = tested on: Mycobacterium tuberculosis; test: In vitro inhibition of Mycobacterium tuberculosis H37Rv, determined at 20 ug/mL; assay type: functional; outline: as §1
[3] = tested on: Mycobacterium tuberculosis; test: In vitro inhibition of Mycobacterium tuberculosis H37Rv, determined at 2 ug/mL; assay type: functional; outline: as §1
[4] = target: T1, Amine oxidase [flavin-containing] A (Rattus norvegicus, UniProt P21396); test: Inhibition of Monoamine oxidase A from rat liver mitochondria
T1 sequence (P21396 whole entry): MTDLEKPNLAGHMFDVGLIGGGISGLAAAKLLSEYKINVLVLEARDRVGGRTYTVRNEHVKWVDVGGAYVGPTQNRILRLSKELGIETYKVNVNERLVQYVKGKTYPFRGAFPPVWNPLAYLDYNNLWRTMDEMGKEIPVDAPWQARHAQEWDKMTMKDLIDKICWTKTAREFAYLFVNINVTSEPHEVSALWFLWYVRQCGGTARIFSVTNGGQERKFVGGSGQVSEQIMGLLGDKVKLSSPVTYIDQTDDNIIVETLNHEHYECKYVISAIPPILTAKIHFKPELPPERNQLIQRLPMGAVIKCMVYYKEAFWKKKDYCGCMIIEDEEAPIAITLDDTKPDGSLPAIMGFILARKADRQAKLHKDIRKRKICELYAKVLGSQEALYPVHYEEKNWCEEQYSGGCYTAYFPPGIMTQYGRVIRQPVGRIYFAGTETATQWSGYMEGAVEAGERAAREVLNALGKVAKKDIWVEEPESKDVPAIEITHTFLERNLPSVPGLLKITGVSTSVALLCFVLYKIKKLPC
Outline: (§2)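 Rat liver mitochondria from differential centrifugation, in 50 mM phosphate buffer pH 7.4. Preincubated with inhibitor (10⁻⁸–10⁻³ or 10⁻⁴ M) for 60 min at 37 °C. MAO-A activity measured radiometrically as ¹⁴C-aldehyde formed from 0.1 mM [¹⁴C]-5-hydroxytryptamine creatinine sulfate; IC50 reported.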

[5] = target: T2, Amine oxidase [flavin-containing] B (Rattus norvegicus, UniProt P19643); test: Inhibition of Monoamine oxidase B from rat liver mitochondria
T2 sequence (P19643 whole entry): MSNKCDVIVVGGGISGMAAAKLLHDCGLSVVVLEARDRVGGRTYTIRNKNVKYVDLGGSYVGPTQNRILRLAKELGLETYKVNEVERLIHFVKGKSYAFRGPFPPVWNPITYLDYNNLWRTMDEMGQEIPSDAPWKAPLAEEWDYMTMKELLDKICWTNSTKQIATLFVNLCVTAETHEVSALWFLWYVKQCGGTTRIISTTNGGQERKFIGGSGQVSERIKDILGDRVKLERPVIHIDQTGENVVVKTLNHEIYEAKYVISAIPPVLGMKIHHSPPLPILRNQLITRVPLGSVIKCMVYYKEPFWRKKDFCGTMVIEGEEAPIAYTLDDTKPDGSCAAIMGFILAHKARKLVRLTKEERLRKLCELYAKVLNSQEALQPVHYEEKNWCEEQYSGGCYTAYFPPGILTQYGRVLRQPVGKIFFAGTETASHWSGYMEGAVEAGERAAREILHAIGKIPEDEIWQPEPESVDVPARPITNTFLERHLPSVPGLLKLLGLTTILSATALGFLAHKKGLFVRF
Outline: (§3)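 Rat liver mitochondria from differential centrifugation, in 50 mM phosphate buffer pH 7.4. Preincubated with inhibitor (10⁻⁸–10⁻³ or 10⁻⁴ M) for 60 min at 37 °C. MAO-B activity measured radiometrically as ¹⁴C-aldehyde formed from 10 μM [¹⁴C]-phenylethylamine; IC50 reported.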

[6] = tested on: Mycobacterium tuberculosis; test: Minimal inhibitory activity of compound against Mycobacterium tuberculosis H37Rv; assay type: functional
Outline: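 Same H37Rv [³H]-uracil incorporation assay: compound at final 20, 2.0 and 0.2 μg/mL, 24 h, then 1 μCi 5,6-[³H]-uracil for 18 h at 37 °C, harvested on filters, scintillation counted, triplicate. MIC50 is the concentration giving 50% reduction in cpm versus drug-free plate at the same bacterial dilution.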

[7] = target: T2, Amine oxidase [flavin-containing] B; test: Inhibitory activity against Monoamine oxidase B isolated from rat liver mitochondria using [14C]phenylethylamine; NI denotes no inhibition at 1000 uM; outline: as §3
[8] = target: T1, Amine oxidase [flavin-containing] A; test: Inhibitory activity of compound against Monoamine oxidase A isolated from rat liver mitochondria using [14C]5-HT creatinine sulfate; NI denotes no inhibition at 1000 uM; outline: as §2

| SMILES | inhibition at 0.2 µg/mL [1] [%] | inhibition at 20 µg/mL [2] [%] | inhibition at 2 µg/mL [3] [%] | pIC50 [4] | pIC50 [5] | MIC50 [6] [µg/mL] | IC50 [7] | IC50 [8] |
| --- | --- | --- | --- | --- | --- | --- | --- | --- |
| Nc1nnc2c3ccccc3n(Cc3ccccc3)c2c1-c1ccccc1 | 0 | 20.7 | 0 | – | – | – | – | – |
| Cn1c2ccccc2c2nnc(N)c(-c3cccc(Br)c3)c21 | 0 | 60.1 | 0 | 4.20 | 4.00 | – | – | – |
| Nc1[nH]nc2c3cc(Br)ccc3nc-2c1-c1ccccc1 | 9.2 | 91.4 | 44.3 | 4.20 | 4.60 | 4.17 (≈ 12.3 µM) | – | – |
| CO[C@H]1/C=C/O[C@@]2(C)Oc3c(C)c(O)c4c(O)c(c(/C=N/N5CCN(C)CC5)c(O)c4c3C2=O)NC(=O)/C(C)=C\C=C\[C@H](C)[C@H](O)[C@@H](C)[C@@H](O)[C@@H](C)[C@H](OC(C)=O)[C@@H]1C [RIFAMPIN] | 54.8 | 94.3 | 91.7 | – | – | 0.1 (≈ 0.122 µM) | – | – |
| Nc1[nH]nc2c3ccccc3nc-2c1-c1ccccc1Cl | 0 | 35 | 0 | 3.50 | – | – | No inhibition | – |
| Cn1c2ccc(Br)cc2c2nnc(N)c(-c3ccccc3)c21 | 0 | 54.2 | 0 | – | – | – | – | – |
| Cn1c2ccccc2c2nnc(O)c(-c3ccccc3)c21 | – | 0 | – | – | – | – | – | – |
| CC(C)c1ccc(-c2c(N)nnc3c4ccccc4n(CCN(C)C)c23)cc1 | 0 | 20.4 | 0 | 3.00 | – | – | No inhibition | – |
| CCn1c2ccccc2c2nnc(N)c(-c3ccc(C)cc3)c21 | 0 | 30.1 | 0 | – | 4.96 | – | – | No inhibition |
| CCCn1c2ccccc2c2nnc(N)c(-c3ccc(C(C)C)cc3)c21 | 0 | 20 | 0 | – | – | – | – | – |
| Nc1[nH]nc2c3ccccc3nc-2c1-c1ccccc1F | 0 | 40.3 | 0 | 3.20 | – | – | No inhibition | – |
| Cc1ccc2c(c1)c1nnc(N)c(-c3ccc(C(C)C)cc3)c1n2C | 0 | 40.5 | 0 | – | – | – | – | – |
| COc1ccc(-c2c3nc4ccccc4c-3n[nH]c2N)cc1 | 0 | 30.2 | 0 | – | – | 14.9 (≈ 51.2 µM) | – | – |
| CC(C)c1ccc(-c2c(N)nnc3c4cc(Br)ccc4n(C)c23)cc1 | 0 | 60.7 | 0 | – | – | 17.1 (≈ 43.3 µM) | – | – |
| CC(=O)N(C(C)=O)c1nnc2c3ccccc3n(C)c2c1-c1ccccc1 | – | 0 | – | – | – | – | – | – |
| CC(C)c1ccc(-c2c3nc4ccccc4c-3n[nH]c2N)cc1 | 8.7 | 61.9 | 32.9 | < 3.00 | < 3.00 | 12.6 (≈ 41.8 µM) | – | – |
| CCn1c2ccccc2c2nnc(N)c(-c3ccccc3)c21 | 0 | 40.3 | 0 | – | 4.14 | – | – | No inhibition |
| Nc1nnc2c3ccccc3n(Cc3ccccc3)c2c1-c1ccccc1Cl | 0 | 50.8 | 0 | 4.75 | 4.45 | – | – | – |

| SMILES | inhibition at 0.2 µg/mL [1] [%] | inhibition at 20 µg/mL [2] [%] | inhibition at 2 µg/mL [3] [%] | pIC50 [4] | pIC50 [5] | MIC50 [6] [µg/mL] | IC50 [7] | IC50 [8] |
| --- | --- | --- | --- | --- | --- | --- | --- | --- |
| Cc1ccc(-c2c(N)nnc3c4ccccc4n(C)c23)cc1 | 0 | 62.3 | 0 | – | – | – | – | – |
| Nc1[nH]nc2c3ccccc3nc-2c1-c1cccc(Br)c1 | 0 | 32 | 0 | – | – | – | – | – |
| CC(C)c1ccc(-c2c(N)nnc3c4ccccc4n(C)c23)cc1 | 21.3 | 88 | 63.6 | 4.85 | 3.50 | 1.42 (≈ 4.49 µM) | – | – |
| Nc1nnc2c([nH]c3ccccc32)c1-c1ccccc1 | 2.3 | 28.5 | 25.5 | – | – | – | No inhibition | No inhibition |
| Cn1c2ccccc2c2nnc(N)c(-c3ccccc3)c21 | 2.3 | 40.2 | 25.5 | 4.55 | ~3.00 | – | – | – |
| CCn1c2ccccc2c2nnc(N)c(-c3ccccc3Cl)c21 | 0 | 15.9 | 0 | ~3.00 | ~3.00 | – | – | – |
| Cc1ccc(-c2c3nc4ccccc4c-3n[nH]c2N)cc1 | 0 | 40.5 | 0 | 4.50 | 3.80 | 16.5 (≈ 60.1 µM) | – | – |
| CCn1c2ccccc2c2nnc(N)c(-c3ccc(C(C)C)cc3)c21 | 0 | 94.3 | 10.5 | 4.00 | 4.80 | 10.5 (≈ 31.7 µM) | – | – |
| Nc1[nH]nc2c3ccccc3nc-2c1-c1ccc(F)cc1 | 0 | 35.1 | 0 | – | – | – | No inhibition | No inhibition |
| CC(C)c1ccc(-c2c(N3C(=O)c4ccccc4C3=O)nnc3c4ccccc4n(C)c23)cc1 | – | 0 | – | – | – | – | – | – |
| CC(C)c1ccc(-c2c3nc4ccc(Br)cc4c-3n[nH]c2N)cc1 | 7.1 | 88.5 | 56.3 | 4.20 | 4.10 | 1.77 (≈ 4.64 µM) | – | – |
| Oc1[nH]nc2c3ccccc3nc-2c1-c1ccccc1 | – | 0 | – | – | – | – | – | – |
| Cn1c2ccccc2c2nnc(N)c(-c3ccccc3Cl)c21 | 0 | 3.1 | 0 | ~3.00 | ~3.00 | – | – | – |
| Cn1c2ccccc2c2nnc(NC=O)c(-c3ccccc3)c21 | – | 0 | – | – | – | – | – | – |
| CN(C)c1ccc(-c2c3nc4ccccc4c-3n[nH]c2N)cc1 | 5.2 | 66 | 10 | 4.10 | ~3.00 | – | – | – |
| CC(C)c1ccc(-c2c(O)nnc3c4ccccc4n(C)c23)cc1 | – | 0 | – | – | – | – | – | – |
| Cn1c2ccccc2c2nnc(N)c(-c3ccccc3F)c21 | 0 | 45.3 | 0 | – | 4.38 | – | – | No inhibition |
| NNC(=O)c1ccncc1 [ISONIAZID] | 49.7 | 68.7 | 59.1 | – | – | 0.25 (≈ 1.82 µM) | – | – |
